Results published in ChEMBL document CHEMBL1156710, “Design, synthesis and characterization of some bioactive conjugates of curcumin with glycine, glutamic acid, valine and demethylenated piperic acid and study of their antimicrobial and antiproliferative properties” (2008).
Values after ≈ are worked out from the molar mass of the structure shown. Active and inactive are the calls of the source. No cut-off for these calls is given here.

Key:
Enterobacter cloacae [1] = experiment: Antibacterial activity against Enterobacter cloacae after 18 hrs by broth microdilution susceptibility test; format: functional
Procedure, shortened: (§1)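 Broth microdilution in Mueller-Hinton broth at pH 7.4. Inoculum came from a broth culture grown 4–6 h to log phase. Compound dilutions were […]. Tubes were shaken and incubated at 37 °C for 18 h, then read for turbidity. MIC is the lowest concentration with no turbidity. Each test was run in triplicate and MICs come from at least two repetitions.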

Micrococcus [2] = experiment: Antibacterial activity against Micrococcus after 18 hrs by broth microdilution susceptibility test; format: functional; procedure, shortened: as §1
[3] = test system: Staphylococcus saprophyticus; experiment: Antibacterial activity against Staphylococcus saprophyticus after 18 hrs by broth microdilution susceptibility test; format: functional; procedure, shortened: as §1
[4] = test system: Staphylococcus saprophyticus; experiment: Antibacterial activity against Staphylococcus saprophyticus at 20 umol/ml after 24 hrs by Kirby-Bauer's disk diffusion assay; format: functional
Procedure, shortened: (§2)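 Kirby-Bauer disc diffusion. Compounds were dissolved in acetone and serially diluted. Sterile 6 mm discs were soaked in the solutions and dried. 1 ml of bacterial broth culture was spread on Mueller-Hinton agar plates and the discs were placed aseptically. Plates were incubated upright at 37 °C for 24 h and the inhibition zone was measured with a scale.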

Klebsiella aerogenes [5] = experiment: Antibacterial activity against Klebsiella aerogenes after 18 hrs by broth microdilution susceptibility test; format: functional; procedure, shortened: as §1
Enterobacter cloacae [6] = experiment: Antibacterial activity against Enterobacter cloacae at 20 umol/ml after 24 hrs by Kirby-Bauer's disk diffusion assay; format: functional; procedure, shortened: as §2
Escherichia coli [7] = experiment: Antibacterial activity against Escherichia coli after 18 hrs by broth microdilution susceptibility test; format: functional; procedure, shortened: as §1
Micrococcus [8] = experiment: Antibacterial activity against Micrococcus at 20 umol/ml after 24 hrs by Kirby-Bauer's disk diffusion assay; format: functional; procedure, shortened: as §2
Candida albicans [9] = experiment: Antifungal activity against Candida albicans at 20 umol/ml after 48 hrs; format: functional
Procedure, shortened: (§3)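 Clinical fungal isolates were subcultured on Sabouraud dextrose agar. For the inoculum, cultures were grown on Sabouraud dextrose agar for 48 h at 37 °C. Conidia were dislodged into sterile saline, the suspension was brought to 5 ml, and the microconidia were counted. This suspension was swabbed over Sabouraud dextrose agar plates poured 5 mm deep, and excess was decanted. Sterile 6 mm discs were charged with compound.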

Penicillium chrysogenum [10] = experiment: Antifungal activity against Penicillium notatum at 20 umol/ml after 48 hrs; format: functional; procedure, shortened: as §3
Penicillium chrysogenum [11] = experiment: Antifungal activity against Penicillium notatum at 10 umol/ml after 48 hrs; format: functional; procedure, shortened: as §3
Candida albicans [12] = experiment: Antifungal activity against Candida albicans at 10 umol/ml after 48 hrs; format: functional; procedure, shortened: as §3
Escherichia coli [13] = experiment: Antibacterial activity against Escherichia coli at 20 umol/ml after 24 hrs by Kirby-Bauer's disk diffusion assay; format: functional; procedure, shortened: as §2
Klebsiella aerogenes [14] = experiment: Antibacterial activity against Klebsiella aerogenes at 20 umol/ml after 24 hrs by Kirby-Bauer's disk diffusion assay; format: functional; procedure, shortened: as §2
Aspergillus fumigatus [15] = experiment: Antifungal activity against Aspergillus fumigatus at 20 umol/ml after 48 hrs; format: functional; procedure, shortened: as §3
Candida parapsilosis = experiment: Antifungal activity against Candida parapsilosis at 20 umol/ml after 48 hrs; format: functional
Procedure, shortened: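 Clinical isolates from diagnosed patients, subcultured on Sabouraud dextrose agar slants at 30 °C for 10–12 days. Inoculum from 48 h SDA cultures at 37 °C, dislodged into sterile saline and brought to 5 ml. Suspension swab-spread on SDA plates poured 5 mm deep, excess decanted. Sterile 6 mm discs charged with compound. Fluconazole reference.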

Aspergillus fumigatus [16] = experiment: Antifungal activity against Aspergillus fumigatus at 10 umol/ml after 48 hrs; format: functional; procedure, shortened: as §3
Micrococcus [17] = experiment: Antibacterial activity against Micrococcus at 5 umol/ml after 24 hrs by Kirby-Bauer's disk diffusion assay; format: functional; procedure, shortened: as §2
Micrococcus [18] = experiment: Antibacterial activity against Micrococcus at 10 umol/ml after 24 hrs by Kirby-Bauer's disk diffusion assay; format: functional; procedure, shortened: as §2
Escherichia coli [19] = experiment: Antibacterial activity against Escherichia coli at 10 umol/ml after 24 hrs by Kirby-Bauer's disk diffusion assay; format: functional; procedure, shortened: as §2
HeLa = experiment: Antiproliferative activity against human HeLa cells after 48 hrs by MTT assay; format: functional, cell-based
Procedure, shortened: (§4)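 KB and HeLa cells were grown in DMEM with 10% heat-inactivated fetal calf serum and penicillin-streptomycin at 37 °C, 5% CO2. Cells were seeded at 5×10³ per well. After 16 h the medium was replaced with medium containing compound diluted from stock. MTT (from a 5 mg/ml 10× stock) was added for 4 h at 37 °C. Crystals were dissolved in DMSO and OD read at 570 nm, 48 h after treatment.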

KB = experiment: Antiproliferative activity against human KB cells after 48 hrs by MTT assay; format: functional, cell-based; procedure, shortened: as §4
[20] = test system: Staphylococcus saprophyticus; experiment: Antibacterial activity against Staphylococcus saprophyticus at 5 umol/ml after 24 hrs by Kirby-Bauer's disk diffusion assay; format: functional; procedure, shortened: as §2
[21] = test system: Staphylococcus saprophyticus; experiment: Antibacterial activity against Staphylococcus saprophyticus at 10 umol/ml after 24 hrs by Kirby-Bauer's disk diffusion assay; format: functional; procedure, shortened: as §2
Enterobacter cloacae [22] = experiment: Antibacterial activity against Enterobacter cloacae at 5 umol/ml after 24 hrs by Kirby-Bauer's disk diffusion assay; format: functional; procedure, shortened: as §2
Enterobacter cloacae [23] = experiment: Antibacterial activity against Enterobacter cloacae at 10 umol/ml after 24 hrs by Kirby-Bauer's disk diffusion assay; format: functional; procedure, shortened: as §2

## O=C(O)/C=C/C=C/c1ccc(O)c(O)c1 [DEMETHYLENATED PIPERIC ACID]
Enterobacter cloacae [1]
  MIC: 10 mM (≈ 2060 µg/mL)
Micrococcus [2]
  MIC: 10 mM (≈ 2060 µg/mL)
[3]
  MIC: 20 mM (≈ 4120 µg/mL)
[4]
  inhibition zone (IZ): 10 mm
Klebsiella aerogenes [5]
  Activity: inactive
Enterobacter cloacae [6]
  inhibition zone (IZ): 18 mm
Escherichia coli [7]
  Activity: inactive
Micrococcus [8]
  inhibition zone (IZ): 15 mm
Candida albicans [9]
  inhibition zone (IZ): 16 mm

## COc1cc(/C=C/C(=O)CC(=O)/C=C/c2ccc(OC(=O)CN)c(OC)c2)ccc1O [MONOGLYCINOYL CURCUMIN]
Enterobacter cloacae [1]
  Activity: inactive
Micrococcus [2]
  Activity: inactive
[3]
  Activity: inactive
Penicillium chrysogenum [10]
  inhibition zone (IZ): 20 mm
Penicillium chrysogenum [11]
  inhibition zone (IZ): 16 mm
Candida albicans [12]
  inhibition zone (IZ): 18 mm
Escherichia coli [13]
  inhibition zone (IZ): 12 mm
Klebsiella aerogenes [14]
  inhibition zone (IZ): 18 mm
Klebsiella aerogenes [5]
  MIC: 5 mM (≈ 2130 µg/mL)
Aspergillus fumigatus [15]
  inhibition zone (IZ): 25 mm
Candida parapsilosis
  inhibition zone (IZ): 14 mm
Aspergillus fumigatus [16]
  inhibition zone (IZ): 20 mm
Escherichia coli [7]
  MIC: 20 mM (≈ 8510 µg/mL)
Candida albicans [9]
  inhibition zone (IZ): 20 mm

## OC(Cn1cncn1)(Cn1cncn1)c1ccc(F)cc1F [FLUCONAZOLE]
Candida parapsilosis
  inhibition zone (IZ): 20 mm
Candida albicans [9]
  inhibition zone (IZ): 29 mm

## COc1cc(/C=C/C(=O)CC(=O)/C=C/c2ccc(O)c(OC)c2)ccc1O [CURCUMIN]
Escherichia coli [13]
  inhibition zone (IZ): 10 mm
Klebsiella aerogenes [5]
  Activity: inactive
Escherichia coli [7]
  MIC: 20 mM (≈ 7370 µg/mL)
Candida albicans [9]
  inhibition zone (IZ): 15 mm

## COc1cc(/C=C/C(=O)CC(=O)/C=C/c2ccc(OC(=O)[C@@H](N)C(C)C)c(OC)c2)ccc1O [MONOVALINOYL CURCUMIN]
Enterobacter cloacae [1]
  MIC: 2.5 mM (≈ 1170 µg/mL)
Micrococcus [2]
  MIC: 2.5 mM (≈ 1170 µg/mL)
[3]
  Activity: inactive
Penicillium chrysogenum [10]
  inhibition zone (IZ): 12 mm
Micrococcus [17]
  inhibition zone (IZ): 19 mm
Escherichia coli [13]
  inhibition zone (IZ): 13 mm
Klebsiella aerogenes [14]
  inhibition zone (IZ): 18 mm
Klebsiella aerogenes [5]
  MIC: 5 mM (≈ 2340 µg/mL)
Enterobacter cloacae [6]
  inhibition zone (IZ): 25 mm
Micrococcus [18]
  inhibition zone (IZ): 20 mm
Escherichia coli [7]
  MIC: 10 mM (≈ 4680 µg/mL)
Micrococcus [8]
  inhibition zone (IZ): 26 mm
Escherichia coli [19]
  inhibition zone (IZ): 11 mm

## COc1cc(/C=C/C(=O)CC(=O)/C=C/c2ccc(OC(=O)[C@@H](N)CCC(=O)O)c(OC)c2)ccc1OC(=O)[C@@H](N)CCC(=O)O
HeLa
  Activity: Active
Enterobacter cloacae [1]
  Activity: inactive
Micrococcus [2]
  MIC: 5 mM (≈ 3130 µg/mL)
[3]
  Activity: inactive
Klebsiella aerogenes [14]
  inhibition zone (IZ): 9 mm
Klebsiella aerogenes [5]
  MIC: 20 mM (≈ 12500 µg/mL)
KB
  Activity: Active
Micrococcus [18]
  inhibition zone (IZ): 16 mm
Escherichia coli [7]
  Activity: inactive
Micrococcus [8]
  inhibition zone (IZ): 18 mm

## COc1cc(/C=C/C(=O)CC(=O)/C=C/c2ccc(OC(=O)CN)c(OC)c2)ccc1OC(=O)CN
Enterobacter cloacae [1]
  Activity: inactive
Micrococcus [2]
  MIC: 10 mM (≈ 4820 µg/mL)
[3]
  Activity: inactive
[4]
  inhibition zone (IZ): 14 mm
Micrococcus [17]
  inhibition zone (IZ): 10 mm
[20]
  inhibition zone (IZ): 10 mm
Klebsiella aerogenes [5]
  Activity: inactive
Enterobacter cloacae [6]
  inhibition zone (IZ): 12 mm
Micrococcus [18]
  inhibition zone (IZ): 13 mm
[21]
  inhibition zone (IZ): 12 mm
Escherichia coli [7]
  MIC: 20 mM (≈ 9650 µg/mL)
Micrococcus [8]
  inhibition zone (IZ): 15 mm

## COc1cc(/C=C/C(=O)CC(=O)/C=C/c2ccc(OC(=O)[C@@H](N)C(C)C)c(OC)c2)ccc1OC(=O)[C@@H](N)C(C)C
Enterobacter cloacae [1]
  MIC: 5 mM (≈ 2830 µg/mL)
Micrococcus [2]
  MIC: 10 mM (≈ 5670 µg/mL)
[3]
  MIC: 10 mM (≈ 5670 µg/mL)
[4]
  inhibition zone (IZ): 14 mm
Escherichia coli [13]
  inhibition zone (IZ): 20 mm
Klebsiella aerogenes [5]
  Activity: inactive
Enterobacter cloacae [6]
  inhibition zone (IZ): 20 mm
Micrococcus [18]
  inhibition zone (IZ): 13 mm
[21]
  inhibition zone (IZ): 12 mm
Escherichia coli [7]
  MIC: 5 mM (≈ 2830 µg/mL)
Micrococcus [8]
  inhibition zone (IZ): 16 mm

## COc1cc(/C=C/C(=O)CC(=O)/C=C/c2ccc(OC(=O)/C=C/C=C/c3ccc(O)c(O)c3)c(OC)c2)ccc1OC(=O)/C=C/C=C/c1ccc(O)c(O)c1
Enterobacter cloacae [22]
  inhibition zone (IZ): 12 mm
Enterobacter cloacae [1]
  MIC: 5 mM (≈ 3720 µg/mL)
Micrococcus [2]
  MIC: 10 mM (≈ 7450 µg/mL)
[3]
  MIC: 20 mM (≈ 14900 µg/mL)
[4]
  inhibition zone (IZ): 10 mm
Enterobacter cloacae [23]
  inhibition zone (IZ): 14 mm
Escherichia coli [13]
  inhibition zone (IZ): 16 mm
Klebsiella aerogenes [14]
  inhibition zone (IZ): 11 mm
Klebsiella aerogenes [5]
  MIC: 20 mM (≈ 14900 µg/mL)
Enterobacter cloacae [6]
  inhibition zone (IZ): 18 mm
Micrococcus [18]
  inhibition zone (IZ): 12 mm
Escherichia coli [7]
  MIC: 10 mM (≈ 7450 µg/mL)
Micrococcus [8]
  inhibition zone (IZ): 16 mm
Candida albicans [9]
  inhibition zone (IZ): 16 mm

## O=C(O)/C=C/C=C/c1ccc2c(c1)OCO2 [PIPERIC ACID]
[3]
  Activity: inactive
Klebsiella aerogenes [14]
  inhibition zone (IZ): 8 mm
Klebsiella aerogenes [5]
  MIC: 20 mM (≈ 4360 µg/mL)
Escherichia coli [7]
  Activity: inactive
